The source of these data is ChEMBL document CHEMBL5705891, “Small-molecule kinase inhibitors provide insight into Mps1 cell cycle function” (Nat Chem Biol, 2010).

pKd: −log10 of the molar value. Calls of active or inactive are those of the source. The calls are words filed in the database; no cut-off is given here.

The test system of data set [1] is U2OS. In words: Effect on thymidine-treated human U2OS cell populations after two cell doubling at 10 uM incubated for 4 hrs followed by thymidine release by immunofluorescence imaging analysis. It counts as functional, cell-based.
The subject of data set [2] is U2OS. The data set is described as follows: Reversal of nocodazole-induced mitotic arrest in human U2OS cells assessed as Ser10 phosphorylated Histone H3-positive 4c population at 5 uM incubated for 16 hrs by flow cytometry (reference value: 94 %). Format: functional. In general terms: A flow cytometer gives signals particle by particle.
Data set [3] deals with Mitogen-activated protein kinase 1 (Homo sapiens, UniProt P28482). In words: Binding affinity to ERK2 (unknown origin) assessed as dissociation constant by Ambit kinase binding assay.
In data set [4] the test system is U2OS. The data set is described as follows: Reversal of nocodazole-induced mitotic arrest in human U2OS cells assessed as decrease in cyclin B level at 10 uM incubated for 4 hrs in presence of MG132 by immunoblot analysis. It counts as functional, cell-based.
Data set [5] has as its system UTRM10. The data set is described as follows: Inhibition of hyperphosphorylation of LAP-tagged Mps1 M602Q mutant (unknown origin) expressed in UTRM10 cells (unknown origin) measured after 90 mins by immunoblot analysis. The following applies: Homo sapiens. It counts as cell-based. In general terms: A western blot detects proteins with antibodies after separation by electrophoresis.

In data set [6] the test system is U2OS. The data set is described as follows: Induction of premature entry into anaphase in thymidine-treated human U2OS cells expressing H2B-GFP and Plk4 overexpression measured for 30 mins by time lapse imaging analysis relative to control. It counts as functional. The note with it: 0.5 h. In short, it runs like this: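 Doxycycline-inducible Plk4 U2OS cells expressing H2B-GFP were blocked with thymidine for 18 hrs and released into doxycycline (2 μg·ml⁻¹) for 10 hrs. A second 18-hr thymidine block followed, then release for 6 hrs before 5 μM inhibitor, with or without Plk4 induction. Cells were imaged by time-lapse at 37°C, 5% CO₂, timed from NEBD, and bipolar versus multipolar anaphases were scored. Values are mean ± SD of 3 independent experiments.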

For data set [7], the system named is HCT-116. In words: Antiproliferative activity against human HCT-116 cells with p53-/- at 10 uM measured after 96 hrs in presence of Z-VAD-FMK by Syto60 staining based assay. It counts as functional, cell-based.
Data set [8] relates to A549. The data set is described as follows: Antiproliferative activity against human A549 cells at 10 uM incubated for 4 days by Syto60 staining based assay. It counts as functional, cell-based. The note with it: time 4.0 day.
Data set [9] concerns TERT-RPE1. The data set is described as follows: Antiproliferative activity against hTERT-RPE1 cells assessed as loss of clonal survival upto 25 uM incubated for 10 days by crystal violet staining based assay. Format: toxicity, cell-based. The note with it: human, tert-rpe1, 240 h, time 10 day. In short, it runs like this: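 Colony outgrowth: cells plated at 200 cells per 60-mm dish, exposed to compound or DMSO vehicle and stained with crystal violet after 10 days. HCT116 grown in McCoy's 5A; A549 and HeLa in DMEM; hTERT-RPE1 in DMEM/F-12. All media had 10% FBS and penicillin/streptomycin, 37°C, 5% CO2. Quantified from 3 independent experiments, mean + SD, Student's t test.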

For data set [10], the target named is Tyrosine-protein kinase Fer (Homo sapiens) (UniProt P16591). In words: Inhibition of FER (unknown origin) assessed as residual enzyme activity at 10 uM by Ambit kinase binding assay relative to control.
Sequence of Tyrosine-protein kinase Fer (Homo sapiens) (P16591 whole entry, looked up): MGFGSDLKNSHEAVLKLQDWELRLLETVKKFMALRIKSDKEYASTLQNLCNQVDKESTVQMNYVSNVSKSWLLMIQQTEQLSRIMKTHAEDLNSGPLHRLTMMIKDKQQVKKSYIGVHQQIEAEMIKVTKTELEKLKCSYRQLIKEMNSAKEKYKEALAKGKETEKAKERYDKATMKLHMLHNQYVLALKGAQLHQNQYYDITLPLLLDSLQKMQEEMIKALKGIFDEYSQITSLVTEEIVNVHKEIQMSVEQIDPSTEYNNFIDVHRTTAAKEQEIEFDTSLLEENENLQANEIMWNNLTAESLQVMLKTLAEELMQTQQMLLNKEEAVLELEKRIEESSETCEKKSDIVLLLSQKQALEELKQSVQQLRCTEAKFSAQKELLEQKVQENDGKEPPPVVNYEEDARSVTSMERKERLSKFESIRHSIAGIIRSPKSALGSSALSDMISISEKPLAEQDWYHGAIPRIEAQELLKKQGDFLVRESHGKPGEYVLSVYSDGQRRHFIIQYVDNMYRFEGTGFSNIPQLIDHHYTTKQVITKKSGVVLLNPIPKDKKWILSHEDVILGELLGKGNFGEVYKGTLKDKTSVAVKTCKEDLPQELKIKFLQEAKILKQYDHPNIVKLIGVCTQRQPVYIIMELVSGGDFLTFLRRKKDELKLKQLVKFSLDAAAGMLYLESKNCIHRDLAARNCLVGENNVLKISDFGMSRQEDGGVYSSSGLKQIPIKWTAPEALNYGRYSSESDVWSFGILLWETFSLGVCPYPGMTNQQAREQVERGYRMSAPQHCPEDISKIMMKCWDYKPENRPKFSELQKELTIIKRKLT
Data set [11] concerns U2OS. In words: Induction of aneuploidy in UTRM10 cells (unknown origin) expressing wild-type LAP-tagged Mps1 at 5 uM treated for 48 hrs by FACS analysis. Format: functional, cell-based. In short, it runs like this: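 UTRM10 cells expressing RNAi-resistant LAP-Mps1 WT or M602Q were treated with compound or DMSO for 48 h, then DNA content was analysed by FACS.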
Data set [12] has as its system U2OS. In words: Inhibition of anaphase delay in thymidine-treated human U2OS cells expressing H2B-GFP and Plk4 overexpression measured for 30 mins by time lapse imaging analysis. It counts as functional, cell-based. The method, boiled down:
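U2OS H2B-GFP cells carrying doxycycline-inducible Plk4. Thymidine 18 h, release into doxycycline (2 μg·ml⁻¹) 10 h, second thymidine 18 h, release 6 h, then 5 μM inhibitor. Time-lapse imaging at 37°C, 5% CO₂ recorded time after NEBD to anaphase. Mean ± SD of 3 independent experiments; Student's t test.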

Data set [13] deals with Cyclin-G-associated kinase (Homo sapiens, UniProt O14976). The data set is described as follows: Binding affinity to GAK (unknown origin) assessed as dissociation constant by Ambit kinase binding assay.
The target in data set [14] is Dual specificity protein kinase CLK1 (Homo sapiens, UniProt P49759). The data set is described as follows: Binding affinity to CLK1 (unknown origin) assessed as dissociation constant by Ambit kinase binding assay.
For data set [15], the system named is U2OS. The data set is described as follows: Initiation of anaphase in human U2OS cells expressing histone H2B-GFP at 10 uM measured for 20 mins by fluorescence time-lapse microscopy (reference value: 10 %). Format: functional. The method, boiled down:
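U2OS H2B-GFP cells were given DMSO or inhibitor and imaged by fluorescence time-lapse at 37°C, 5% CO₂, one frame every 2 min. NEBD-to-anaphase time was scored for 100 cells per population and plotted as cumulative percentage initiating anaphase.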

In data set [16] the target is Proto-oncogene tyrosine-protein kinase ROS (Homo sapiens) (UniProt P08922). The data set is described as follows: Inhibition of ROS1 (unknown origin) assessed as residual enzyme activity at 10 uM by Ambit kinase binding assay relative to control.
Data set [17] deals with U2OS. The data set is described as follows: Reversal of nocodazole-induced mitotic arrest in human U2OS cells assessed as Ser10 phosphorylated Histone H3-positive 4c population at 10 uM incubated for 16 hrs by flow cytometry (reference value: 94 %). It counts as functional.
Data set [18] addresses Insulin receptor (Homo sapiens, UniProt P06213). In words: Binding affinity to INSR (unknown origin) assessed as dissociation constant by Ambit kinase binding assay.
The target of data set [19] is Serine/threonine-protein kinase RIO1 (Homo sapiens) (UniProt Q9BRS2). In words: Inhibition of RIOK1 (unknown origin) assessed as residual enzyme activity at 10 uM by Ambit kinase binding assay relative to control.
Sequence of Serine/threonine-protein kinase RIO1 (Homo sapiens) (Q9BRS2 whole entry): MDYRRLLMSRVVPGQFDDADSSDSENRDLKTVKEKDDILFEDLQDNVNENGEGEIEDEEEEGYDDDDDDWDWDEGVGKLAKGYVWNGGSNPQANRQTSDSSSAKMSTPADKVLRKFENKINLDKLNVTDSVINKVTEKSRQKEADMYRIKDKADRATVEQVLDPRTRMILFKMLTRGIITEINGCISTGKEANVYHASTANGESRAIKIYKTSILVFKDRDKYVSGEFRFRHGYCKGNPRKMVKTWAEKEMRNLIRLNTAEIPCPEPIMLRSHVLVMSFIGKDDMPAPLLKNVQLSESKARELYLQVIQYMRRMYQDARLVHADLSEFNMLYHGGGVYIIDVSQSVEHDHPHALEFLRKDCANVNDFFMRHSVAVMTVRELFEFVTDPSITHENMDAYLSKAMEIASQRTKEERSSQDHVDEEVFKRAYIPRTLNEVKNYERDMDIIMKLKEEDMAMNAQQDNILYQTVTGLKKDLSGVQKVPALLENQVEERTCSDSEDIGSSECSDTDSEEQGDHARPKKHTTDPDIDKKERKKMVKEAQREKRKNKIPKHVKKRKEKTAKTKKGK
In data set [20] the target is Serine/threonine-protein kinase 26 (Homo sapiens) (UniProt Q9P289). The data set is described as follows: Inhibition of MST4 (unknown origin) assessed as residual enzyme activity at 10 uM by Ambit kinase binding assay relative to control.
Sequence of Serine/threonine-protein kinase 26 (Homo sapiens) (Q9P289 2-416 limits assumed): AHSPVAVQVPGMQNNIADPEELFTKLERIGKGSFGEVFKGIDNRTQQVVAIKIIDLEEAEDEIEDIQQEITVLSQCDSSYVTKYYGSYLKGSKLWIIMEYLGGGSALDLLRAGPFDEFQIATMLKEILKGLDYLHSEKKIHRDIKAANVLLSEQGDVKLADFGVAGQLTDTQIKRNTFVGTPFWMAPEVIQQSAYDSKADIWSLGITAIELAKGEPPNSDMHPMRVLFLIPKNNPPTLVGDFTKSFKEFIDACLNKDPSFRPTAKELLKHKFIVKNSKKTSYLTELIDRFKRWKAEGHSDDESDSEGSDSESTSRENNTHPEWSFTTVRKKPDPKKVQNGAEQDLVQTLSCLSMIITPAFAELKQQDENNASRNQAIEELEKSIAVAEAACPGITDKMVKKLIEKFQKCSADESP
In data set [21] the target is Serine/threonine-protein kinase pim-1 (Homo sapiens) (UniProt P11309). In words: Inhibition of PIM1 (unknown origin) assessed as residual enzyme activity at 10 uM by Ambit kinase binding assay relative to control.
Sequence of Serine/threonine-protein kinase pim-1 (Homo sapiens) (P11309 whole entry, looked up): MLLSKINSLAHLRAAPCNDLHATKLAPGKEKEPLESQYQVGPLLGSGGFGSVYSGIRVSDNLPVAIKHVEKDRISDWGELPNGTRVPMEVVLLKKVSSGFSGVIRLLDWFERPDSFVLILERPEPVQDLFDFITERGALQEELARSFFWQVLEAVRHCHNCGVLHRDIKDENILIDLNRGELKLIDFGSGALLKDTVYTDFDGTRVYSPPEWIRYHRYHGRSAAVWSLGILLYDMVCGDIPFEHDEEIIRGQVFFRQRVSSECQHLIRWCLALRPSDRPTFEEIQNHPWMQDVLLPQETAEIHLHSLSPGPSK
For data set [22], the target named is Inhibitor of nuclear factor kappa-B kinase subunit epsilon (Homo sapiens) (UniProt Q14164). The data set is described as follows: Inhibition of IKK-epsilon (unknown origin) assessed as residual enzyme activity at 10 uM by Ambit kinase binding assay relative to control.
Data set [23] addresses Serine/threonine-protein kinase 16 (Homo sapiens) (UniProt O75716). The data set is described as follows: Inhibition of STK16 (unknown origin) assessed as residual enzyme activity at 10 uM by Ambit kinase binding assay relative to control.
The target in data set [24] is Bone morphogenetic protein receptor type-1B (Homo sapiens) (UniProt O00238). In words: Inhibition of BMPR1B (unknown origin) assessed as residual enzyme activity at 10 uM by Ambit kinase binding assay relative to control.
Sequence of Bone morphogenetic protein receptor type-1B (Homo sapiens) (O00238 whole entry): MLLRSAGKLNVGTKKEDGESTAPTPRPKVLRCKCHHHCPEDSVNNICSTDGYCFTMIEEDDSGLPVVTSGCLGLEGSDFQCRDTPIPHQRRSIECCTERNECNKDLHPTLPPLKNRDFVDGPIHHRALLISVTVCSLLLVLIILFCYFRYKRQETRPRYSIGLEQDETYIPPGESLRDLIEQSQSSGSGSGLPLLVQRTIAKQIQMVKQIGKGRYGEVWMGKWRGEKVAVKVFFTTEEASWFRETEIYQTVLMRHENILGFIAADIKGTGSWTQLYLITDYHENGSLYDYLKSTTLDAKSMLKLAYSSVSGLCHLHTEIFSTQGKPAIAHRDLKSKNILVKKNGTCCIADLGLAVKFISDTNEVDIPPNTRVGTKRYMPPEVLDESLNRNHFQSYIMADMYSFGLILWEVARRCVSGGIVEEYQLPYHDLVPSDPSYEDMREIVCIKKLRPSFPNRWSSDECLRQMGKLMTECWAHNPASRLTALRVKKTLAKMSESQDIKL
For data set [25], the target named is Calcium/calmodulin-dependent protein kinase kinase 1 (Homo sapiens) (UniProt Q8N5S9). The data set is described as follows: Inhibition of CAMKK1 (unknown origin) assessed as residual enzyme activity at 10 uM by Ambit kinase binding assay relative to control.
Sequence of Calcium/calmodulin-dependent protein kinase kinase 1 (Homo sapiens) (Q8N5S9 whole entry, looked up): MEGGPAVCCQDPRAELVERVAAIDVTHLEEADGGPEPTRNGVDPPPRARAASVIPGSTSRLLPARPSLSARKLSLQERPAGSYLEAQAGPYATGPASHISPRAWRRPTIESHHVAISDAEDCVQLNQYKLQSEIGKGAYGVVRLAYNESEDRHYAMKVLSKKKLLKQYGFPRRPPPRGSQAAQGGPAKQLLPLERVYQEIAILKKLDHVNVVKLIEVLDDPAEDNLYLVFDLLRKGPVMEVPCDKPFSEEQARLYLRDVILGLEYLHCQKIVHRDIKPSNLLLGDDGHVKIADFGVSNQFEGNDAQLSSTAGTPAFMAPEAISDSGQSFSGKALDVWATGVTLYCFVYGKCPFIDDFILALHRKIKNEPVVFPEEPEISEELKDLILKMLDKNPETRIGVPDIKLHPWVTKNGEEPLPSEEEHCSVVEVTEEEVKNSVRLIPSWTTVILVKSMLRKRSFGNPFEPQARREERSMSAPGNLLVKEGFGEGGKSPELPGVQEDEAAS

What is called pKd is −log10 of the Kd, conventionally taken in molar units.

Sequence of Serine/threonine-protein kinase 16 (Homo sapiens) (O75716 whole entry): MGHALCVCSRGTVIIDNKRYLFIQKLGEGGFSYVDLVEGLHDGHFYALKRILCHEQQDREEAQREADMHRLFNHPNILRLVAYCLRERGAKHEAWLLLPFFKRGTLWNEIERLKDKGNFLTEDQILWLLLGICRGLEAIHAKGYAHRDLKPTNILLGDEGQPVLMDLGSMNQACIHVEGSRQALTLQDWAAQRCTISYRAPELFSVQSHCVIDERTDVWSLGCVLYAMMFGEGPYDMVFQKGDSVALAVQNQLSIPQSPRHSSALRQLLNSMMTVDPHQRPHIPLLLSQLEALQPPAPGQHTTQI
Sequence of Insulin receptor (P06213 28-758 limits assumed): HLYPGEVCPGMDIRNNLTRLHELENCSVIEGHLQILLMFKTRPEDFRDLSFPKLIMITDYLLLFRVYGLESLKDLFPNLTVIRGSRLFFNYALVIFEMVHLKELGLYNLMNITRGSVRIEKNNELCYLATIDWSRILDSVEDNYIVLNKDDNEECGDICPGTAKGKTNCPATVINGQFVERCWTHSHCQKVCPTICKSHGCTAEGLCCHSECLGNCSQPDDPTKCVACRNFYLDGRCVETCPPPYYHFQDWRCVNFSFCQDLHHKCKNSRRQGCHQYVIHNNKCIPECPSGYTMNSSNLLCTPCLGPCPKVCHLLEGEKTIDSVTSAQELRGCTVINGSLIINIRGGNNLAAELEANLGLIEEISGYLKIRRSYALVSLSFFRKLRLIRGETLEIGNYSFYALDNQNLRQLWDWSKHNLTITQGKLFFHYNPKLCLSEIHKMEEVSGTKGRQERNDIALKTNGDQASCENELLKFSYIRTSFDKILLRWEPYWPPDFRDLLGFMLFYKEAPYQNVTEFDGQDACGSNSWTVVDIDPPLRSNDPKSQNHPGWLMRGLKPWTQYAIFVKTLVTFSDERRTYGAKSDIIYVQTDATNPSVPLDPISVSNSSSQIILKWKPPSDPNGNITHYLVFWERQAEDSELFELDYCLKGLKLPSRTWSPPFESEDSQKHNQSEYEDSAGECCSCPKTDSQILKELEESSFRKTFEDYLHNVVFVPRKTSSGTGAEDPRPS
Sequence of Insulin receptor (P06213 763-1382 limits assumed): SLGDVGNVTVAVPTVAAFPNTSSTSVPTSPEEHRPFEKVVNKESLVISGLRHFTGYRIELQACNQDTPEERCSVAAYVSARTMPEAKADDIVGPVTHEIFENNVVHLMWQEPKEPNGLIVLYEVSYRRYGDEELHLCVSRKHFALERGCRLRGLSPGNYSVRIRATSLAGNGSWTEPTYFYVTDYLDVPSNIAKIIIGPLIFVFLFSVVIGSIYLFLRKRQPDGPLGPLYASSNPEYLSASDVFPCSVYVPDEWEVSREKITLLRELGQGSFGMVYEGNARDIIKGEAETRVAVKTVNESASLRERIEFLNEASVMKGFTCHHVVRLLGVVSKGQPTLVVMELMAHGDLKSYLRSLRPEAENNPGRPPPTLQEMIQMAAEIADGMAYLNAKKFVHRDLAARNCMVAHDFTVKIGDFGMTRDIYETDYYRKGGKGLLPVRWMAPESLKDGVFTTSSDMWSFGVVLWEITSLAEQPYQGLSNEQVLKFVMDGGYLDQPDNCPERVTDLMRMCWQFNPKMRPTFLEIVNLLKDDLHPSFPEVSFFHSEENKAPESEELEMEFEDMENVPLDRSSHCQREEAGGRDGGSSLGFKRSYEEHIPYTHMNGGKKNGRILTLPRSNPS

For the compound `COc1cc(N2CCC(O)CC2)ccc1Nc1cc(Nc2ccccc2S(=O)(=O)C(C)C)c2cc[nH]c2n1`, the outcome in [1] and in data set [4] was inactive. Besides, the Activity in data set [2] is 8%; in data set [6] it was approximately 60%; in data set [9], “Toxic”; in data set [10], 16%; in data set [15], approximately 100%; in [16] it was 12%. Moreover, in [17], the Activity was 1%. Besides, the pKd in data set [3] was 5.54; in data set [13] it was 5.96; in data set [14], 5.72; in data set [18], 6.33. Also, the inhibition result in [5] was “inactive”. The outcome in data set [7], in data set [8] and in [11] was Active. Besides, the inhibition entry in data set [12] is “Active”.

As for `O=C1c2ccccc2-c2n[nH]c3cccc1c23`, the Activity was 10% in data set [19]; 2.4% in [20]; 24% in [21]; 12% in [22]; 1.4% in data set [23]; 5% in data set [24]. The Activity in data set [25] worked out at 10%.
